Measurements as given in ChEMBL document CHEMBL1127430, “Novel zinc chelators which inhibit the binding of HIV-EP1 (HIV enhancer binding protein) to NF-kappa B recognition sequence” (J Med Chem, 1994).

Legend:
[1] = molecular target: Zinc finger protein 40 (Homo sapiens) (UniProt P15822); assay: Inhibition of human DNA binding to HIV-EP1 (enhancer binding protein) at 0.1 mM concentration
[2] = molecular target: Zinc finger protein 40 (Homo sapiens) (UniProt P15822); assay: Inhibition of human DNA binding to HIV-EP1 (enhancer binding protein) at 0.01 mM concentration
[3] = molecular target: Zinc finger protein 40 (Homo sapiens) (UniProt P15822); assay: Inhibition of human DNA binding to HIV-EP1 (enhancer binding protein) at 0.4 mM concentration
[4] = molecular target: Zinc finger protein 40 (Homo sapiens) (UniProt P15822); assay: Inhibition of human DNA binding to HIV-EP1 (enhancer binding protein) at 1.0 mM concentration
[5] = molecular target: Zinc finger protein 40 (Homo sapiens) (UniProt P15822); assay: Inhibition of human DNA binding to HIV-EP1 (enhancer binding protein) at 0.7 mM concentration and 2.1 mM of ZnSO4
Outline: (§1)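 Same HIV-EP1 κB-site binding assay: protein with ligand and poly(dI-dC), 30 min at room temperature, in H2O-CH3OH (96:4), then labelled κB oligonucleotide. ZnSO4 at the stated level was introduced either during or after the ligand inhibition reaction. Read-out is percentage of HIV-EP1 bound to DNA.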

[6] = molecular target: Zinc finger protein 40 (Homo sapiens) (UniProt P15822); assay: Inhibition of human DNA binding to HIV-EP1 (enhancer binding protein) at 0.7 mM concentration and 0.7 mM of ZnSO4; outline: as §1
[7] = molecular target: Zinc finger protein 40 (Homo sapiens) (UniProt P15822); assay: Inhibition of human DNA binding to HIV-EP1 (enhancer binding protein) at 0.7 mM concentration
[8] = molecular target: Zinc finger protein 40 (Homo sapiens) (UniProt P15822); assay: Inhibition of human DNA binding to HIV-EP1 (enhancer binding protein) at 0.05 mM concentration
[9] = molecular target: Zinc finger protein 40 (Homo sapiens) (UniProt P15822); details: 4.0 mM

Zinc finger protein 40 (Homo sapiens), sequence (P15822 whole entry, looked up): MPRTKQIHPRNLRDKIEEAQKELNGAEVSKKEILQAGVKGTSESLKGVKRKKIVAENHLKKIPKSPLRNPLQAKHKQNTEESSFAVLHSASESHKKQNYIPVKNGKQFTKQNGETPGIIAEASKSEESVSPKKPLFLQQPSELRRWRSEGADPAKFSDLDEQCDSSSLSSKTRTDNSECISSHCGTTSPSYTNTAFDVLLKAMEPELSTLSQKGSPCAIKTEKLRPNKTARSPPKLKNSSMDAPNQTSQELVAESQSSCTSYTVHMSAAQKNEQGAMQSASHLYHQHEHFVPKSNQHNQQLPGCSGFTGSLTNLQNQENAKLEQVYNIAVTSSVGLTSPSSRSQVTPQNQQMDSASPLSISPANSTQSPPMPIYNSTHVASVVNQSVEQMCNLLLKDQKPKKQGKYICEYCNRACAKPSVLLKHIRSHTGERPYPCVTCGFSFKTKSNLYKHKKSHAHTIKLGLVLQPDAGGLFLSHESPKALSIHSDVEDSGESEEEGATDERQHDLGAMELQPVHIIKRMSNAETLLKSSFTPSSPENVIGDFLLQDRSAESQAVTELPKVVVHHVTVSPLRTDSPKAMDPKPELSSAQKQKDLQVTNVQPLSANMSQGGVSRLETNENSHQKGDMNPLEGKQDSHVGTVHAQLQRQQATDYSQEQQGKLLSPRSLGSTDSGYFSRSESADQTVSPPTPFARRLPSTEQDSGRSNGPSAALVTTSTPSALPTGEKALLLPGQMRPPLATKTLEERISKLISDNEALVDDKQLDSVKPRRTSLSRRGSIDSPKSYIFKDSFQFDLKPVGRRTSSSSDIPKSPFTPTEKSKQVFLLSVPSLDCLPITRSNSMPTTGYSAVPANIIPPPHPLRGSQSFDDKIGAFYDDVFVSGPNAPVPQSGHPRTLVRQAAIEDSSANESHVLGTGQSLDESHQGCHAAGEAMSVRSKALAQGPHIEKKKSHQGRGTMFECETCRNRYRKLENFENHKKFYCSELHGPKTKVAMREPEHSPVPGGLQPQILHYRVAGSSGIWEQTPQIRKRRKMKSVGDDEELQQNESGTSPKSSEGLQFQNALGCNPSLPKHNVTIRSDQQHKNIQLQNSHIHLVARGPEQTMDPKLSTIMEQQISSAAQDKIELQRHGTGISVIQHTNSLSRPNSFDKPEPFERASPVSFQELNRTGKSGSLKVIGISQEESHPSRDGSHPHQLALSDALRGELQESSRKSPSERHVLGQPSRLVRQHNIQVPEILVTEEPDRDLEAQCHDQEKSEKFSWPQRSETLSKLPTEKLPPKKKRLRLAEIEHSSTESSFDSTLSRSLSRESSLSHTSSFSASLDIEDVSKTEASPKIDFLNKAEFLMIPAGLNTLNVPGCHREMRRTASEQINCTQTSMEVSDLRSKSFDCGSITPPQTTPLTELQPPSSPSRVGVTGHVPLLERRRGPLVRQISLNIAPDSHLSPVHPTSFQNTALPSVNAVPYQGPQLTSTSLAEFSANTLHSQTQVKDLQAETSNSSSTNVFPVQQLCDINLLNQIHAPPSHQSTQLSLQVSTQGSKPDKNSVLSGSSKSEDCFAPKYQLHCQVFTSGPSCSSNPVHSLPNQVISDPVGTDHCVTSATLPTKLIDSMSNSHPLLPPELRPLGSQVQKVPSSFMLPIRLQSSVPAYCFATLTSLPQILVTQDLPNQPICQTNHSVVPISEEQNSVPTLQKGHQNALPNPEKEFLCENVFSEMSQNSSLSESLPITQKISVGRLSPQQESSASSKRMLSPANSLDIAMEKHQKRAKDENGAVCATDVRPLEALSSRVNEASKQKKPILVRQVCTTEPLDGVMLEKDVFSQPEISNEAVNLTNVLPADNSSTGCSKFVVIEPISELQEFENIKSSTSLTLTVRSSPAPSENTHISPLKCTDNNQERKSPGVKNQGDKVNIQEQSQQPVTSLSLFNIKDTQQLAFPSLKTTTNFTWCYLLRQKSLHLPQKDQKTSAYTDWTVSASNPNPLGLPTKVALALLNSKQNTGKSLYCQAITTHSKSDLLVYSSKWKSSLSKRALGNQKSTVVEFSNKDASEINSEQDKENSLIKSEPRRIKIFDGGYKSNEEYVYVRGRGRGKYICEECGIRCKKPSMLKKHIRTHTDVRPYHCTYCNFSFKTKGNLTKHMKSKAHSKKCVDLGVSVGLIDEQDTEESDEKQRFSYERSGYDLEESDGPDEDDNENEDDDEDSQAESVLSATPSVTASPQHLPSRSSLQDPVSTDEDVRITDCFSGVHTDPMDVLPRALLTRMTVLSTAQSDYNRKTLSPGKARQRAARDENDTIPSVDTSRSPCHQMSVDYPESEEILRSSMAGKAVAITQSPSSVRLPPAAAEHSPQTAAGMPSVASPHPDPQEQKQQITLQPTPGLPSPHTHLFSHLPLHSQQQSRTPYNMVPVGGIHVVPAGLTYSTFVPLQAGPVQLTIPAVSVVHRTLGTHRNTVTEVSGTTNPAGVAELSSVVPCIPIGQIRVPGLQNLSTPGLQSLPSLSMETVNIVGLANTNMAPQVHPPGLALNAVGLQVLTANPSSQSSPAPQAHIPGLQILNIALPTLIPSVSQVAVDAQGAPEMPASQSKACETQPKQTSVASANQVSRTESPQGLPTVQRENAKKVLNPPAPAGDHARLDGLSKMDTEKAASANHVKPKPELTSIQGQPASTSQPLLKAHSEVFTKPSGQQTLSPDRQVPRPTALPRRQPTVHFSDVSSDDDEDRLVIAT

Binding [1] [%]	Binding [2] [%]	Binding [3] [%]	Binding [4] [%]	Binding [5] [%]	Binding [6] [%]	Binding [7] [%]	Binding [8] [%]	Binding [9] [%]	SMILES
68	100	4	0	100	100	0	81	–	COC(=O)[C@H](Cc1c[nH]cn1)NCc1cc(N(C)C)cc(CN[C@@H](Cc2c[nH]cn2)C(=O)OC)n1
–	–	–	33	–	–	–	–	16	O=C(O)CN(CCN(CC(=O)O)CC(=O)O)CC(=O)O
